These results are taken from ChEMBL document CHEMBL1123106, “Synthesis and biological activity of modified peptide inhibitors of angiotensin-converting enzyme” (J Med Chem, 1985).

For assay [1], the system named is Angiotensin-converting enzyme (Cavia porcellus). As to the kind of experiment: In vitro inhibitory activity against Angiotensin I converting enzyme from unpurified guinea pig serum; No significant activity.
For assay [2], the system named is Rattus norvegicus. The assay can be described thus: % decrease in mean arterial pressure in conscious renal hypertensive rats at a dose of 3 mg/Kg, administered perorally at MAP 190 mmHg. The format is functional, Artery. In a few lines:
(§1)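 Conscious two-kidney, one-clip Goldblatt renal hypertensive rats (N = 3) were dosed orally at 3 or 30 mg/kg. Predose mean arterial pressure was about 190 mmHg. The read-out is % decrease in mean arterial pressure. N marks no significant lowering of arterial pressure at that dose.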

The test system of assay [3] is Rattus norvegicus. The assay can be described thus: % decrease in mean arterial pressure in conscious renal hypertensive rats at a dose of 30 mg/Kg, administered perorally at MAP 190 mmHg. The format is functional, Artery. In a few lines:
as §1

In assay [4] the test system is Rattus norvegicus. The assay can be described thus: % decrease in mean arterial pressure in conscious renal hypertensive rats at a dose of 3 mg/Kg, administered perorally at MAP 190 mm Hg; N means no significant lowering of arterial pressure. The conditions noted are these: Artery. Type of assay: functional, organism-based. The method in brief: as §1
Assay [5] concerns Rattus norvegicus. The assay can be described thus: % Decrease in mean arterial pressure in conscious renal hypertensive rats at a dose of 30 mg/Kg, administered perorally at MAP 190 mmHg. The format is functional, Artery. The method in brief:
as §1

For assay [6], the system named is Rattus norvegicus. The assay can be described thus: % Decrease in mean arterial pressure in conscious renal hypertensive rats at a dose of 3 mg/Kg, administered perorally at MAP 190 mmHg. The format is functional, Artery. In a few lines: as §1
Assay [7] relates to Rattus norvegicus. The assay can be described thus: % Decrease in mean arterial pressure in conscious renal hypertensive rats at a dose of 3 mg/Kg, administered perorally at MAP 190 mm Hg; N means no significant lowering of arterial pressure. Type of assay: functional, organism-based. The conditions noted are these: Artery. The method in brief: as §1
For assay [8], the system named is Rattus norvegicus. As to the kind of experiment: % decrease in mean arterial pressure in conscious renal hypertensive rats at a dose of 3 mg/Kg, administered perorally at MAP 190 mm Hg. The format is functional, Artery. In a few lines: as §1

On to `CC(SC(CCc1ccccc1)C(=O)O)C(=O)NC1(C(=O)O)CCC(c2ccccc2)CC1` (stereo not drawn), for which the IC50 result in assay [1] is “No significant activity”.

As for `CCOC(=O)C(CCc1ccccc1)OC(C)C(=O)N1Cc2ccccc2CC1C(=O)O` (stereo not drawn), the “Decrease in mean arterial pressure” value with Rattus norvegicus [2] amounted to 8%; in the assay on Rattus norvegicus [3], 18%.

As for `CCOC(=O)C(CCc1ccccc1)OC(C)C(=O)N1CCCC1C(=O)O` (stereo not drawn), the “Decrease in mean arterial pressure” value was “No significant activity” in the assay with Rattus norvegicus [4] and 3% with Rattus norvegicus [5].

As for `CCOC(=O)C(CCc1ccccc1)OC(C)C(=O)N1C(C(=O)O)CC2CCCCC21` (stereo not drawn), the “Decrease in mean arterial pressure” value in the assay with Rattus norvegicus [4] was “No significant activity”; in the assay on Rattus norvegicus [3], 12%. Take `CCOC(=O)[C@H](CCc1ccccc1)N[C@@H](C)C(=O)N1Cc2ccccc2C[C@H]1C(=O)O`: in the assay with Rattus norvegicus [6], the “Decrease in mean arterial pressure” value came to 54%. For the compound `CCOC(=O)C(CCc1ccccc1)[S+]([O-])C(C)C(=O)N1C2CCCCC2C[C@H]1C(=O)O` (stereo partly drawn), the “Decrease in mean arterial pressure” value with Rattus norvegicus [7] was “No significant activity”; in the assay with Rattus norvegicus [5], 10%.

In the case of `CC(OC(CCc1ccccc1)C(=O)O)C(=O)N1CCCC1C(=O)O` (stereo not drawn), the “Decrease in mean arterial pressure” value in the assay with Rattus norvegicus [4] is “No significant activity”; in the assay with Rattus norvegicus [3], 9%. As for `CC(SC(CCc1ccccc1)C(=O)O)C(=O)NC1(C(=O)O)CCCC1` (stereo not drawn), in assay [1], the IC50 entry is given as “No significant activity”.

Turning to `CCOC(=O)[C@H](CCc1ccccc1)N[C@@H](C)C(=O)N1C2CCCCC2C[C@H]1C(=O)O` (stereo partly drawn), the “Decrease in mean arterial pressure” value in the assay on Rattus norvegicus [8] is listed as 46%. Regarding `C[C@H](CS)C(=O)N1CCC[C@H]1C(=O)O` [CAPTOPRIL], in the assay on Rattus norvegicus [8], the “Decrease in mean arterial pressure” value is on record as 49%. `CCOC(=O)[C@H](CCc1ccccc1)N[C@@H](C)C(=O)N1CCC[C@H]1C(=O)O`: in the assay with Rattus norvegicus [8], the “Decrease in mean arterial pressure” value was determined as 55%. With `CCOC(=O)C(CCc1ccccc1)S(=O)(=O)C(C)C(=O)N1CCC[C@H]1C(=O)O` (stereo partly drawn), the IC50 result in assay [1] is recorded as “No significant activity”. Still for that read-out and setting: under `CC(C(=O)N1CCC[C@H]1C(=O)O)S(=O)(=O)C(CCc1ccccc1)C(=O)O` (stereo partly drawn) stands “No significant activity”.
